Measurements: ChEMBL document CHEMBL1129574, “Synthesis, structure-activity relationships, and pharmacokinetic properties of dihydroorotate dehydrogenase inhibitors: 2-cyano-3-cyclopropyl-3-hydroxy-N-[3'-methyl-4'-(trifluoromethyl)phenyl ] propenamide and related compounds” (J Med Chem, 1996)

How the values were obtained:
[1] = target: Dihydroorotate dehydrogenase (quinone), mitochondrial (Mus musculus, UniProt O35435); test: Inhibitory concentration tested on enzyme dihydroorotate dehydrogenase in mouse
Mus musculus [2] = test: In vivo ability to inhibit delayed type hypersensitivity in mouse at a concentration of 100 mg/kg; format: functional
How it was run: (§1)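 Male CD-1 mice (25–30 g, n = 8-16) sensitized day 0 by s.c. 1 mg methylated BSA in saline/Freund's complete adjuvant; negative controls saline/FCA. Day 7 challenge: MBSA 0.1 mg into right hind footpad, saline in left. Oral dosing once daily days 4–6 plus twice on day 7 (1 h before, 6 h after challenge). Paw edema read 24 h post-challenge; Student's t-test.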

Rattus norvegicus [3] = test: In vivo ability to inhibit delayed type hypersensitivity in rat at a concentration of 50 mg/kg; format: functional
How it was run: (§2)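 Male CFHB rats (160-180 g, n=7-12) sensitized day 0 by tail-base s.c. FCA (0.4 mg M. tuberculosis in liquid paraffin); controls got incomplete adjuvant. Day 7 challenge: soluble M. tuberculosis extract 0.4 mg into right hind footpad, saline in left. Oral dosing once daily days 4-6 and twice day 7 (1 h before, 6 h after). Edema read at 24 h; Student's t-test.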

Mus musculus [4] = test: In vivo for its ability to inhibit delayed type hypersensitivity in mouse following 30 mg/kg administration.; format: functional; how it was run: as §1
[5] = t1/2 in mouse plasma after oral dose (30/mg/Kg); format: ADME, organism-based
How it was run: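 Male CD-1 mice (25–32 g, n=5/time point) gavaged orally 30 mg/kg (10 mL/kg). Blood by exsanguination under ether at 0, 1, 3, 6, 24, 48, 72 h, pooled per time point, heparinized; plasma stored −20 °C. Drug quantified by reversed-phase HPLC (ODS, pH 7 phosphate/acetonitrile 65:35, UV 300 nm) with internal standard and spiked-plasma calibration.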

Rattus norvegicus [6] = test: In vivo for its ability to inhibit delayed type hypersensitivity in rat following 10 mg/kg administration.
[7] = t1/2 in rat plasma after oral dose (10 mg/kg); format: ADME, organism-based
How it was run: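 Male Wistar CFHB rats (190–220 g, n=3/time point) given 10 mg/kg orally by gavage (10 mL/kg). Cardiac-puncture blood under ether at 0, 1, 3, 6, 24, 48, 72 h, individual heparinized samples; plasma kept at −20 °C. Levels by HPLC (ODS column, 0.1 M pH 7 phosphate 65%/acetonitrile 35%, UV 300 nm), internal standard, peak-area calibration from spiked blank plasma.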

[8] = target: Dihydroorotate dehydrogenase (quinone), mitochondrial (Rattus norvegicus, UniProt Q63707); test: Inhibitory concentration tested against enzyme dihydroorotate dehydrogenase in rat
Mus musculus [9] = test: Compound was tested in vivo for its ability to inhibit DTH(delayed type hypersensitivity ) in mouse at a concentration of 100 mg/kg; format: functional; how it was run: as §1
Rattus norvegicus [10] = test: Compound was tested in vivo for its ability to inhibit DTH(delayed type hypersensitivity ) in rat at a concentration of 50 mg/kg; format: functional; how it was run: as §2

Chain of Dihydroorotate dehydrogenase (quinone), mitochondrial (Mus musculus, UniProt O35435) (O35435 whole entry): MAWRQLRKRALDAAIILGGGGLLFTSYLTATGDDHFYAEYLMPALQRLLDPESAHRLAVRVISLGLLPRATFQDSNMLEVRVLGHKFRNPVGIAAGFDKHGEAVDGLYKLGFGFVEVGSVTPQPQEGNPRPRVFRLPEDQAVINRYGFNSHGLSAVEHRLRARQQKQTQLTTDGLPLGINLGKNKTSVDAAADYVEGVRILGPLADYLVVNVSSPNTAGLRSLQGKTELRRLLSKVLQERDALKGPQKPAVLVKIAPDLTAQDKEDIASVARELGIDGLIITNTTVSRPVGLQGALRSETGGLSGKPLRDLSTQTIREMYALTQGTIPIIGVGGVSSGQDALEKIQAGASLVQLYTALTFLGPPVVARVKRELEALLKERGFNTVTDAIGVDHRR
Chain of Dihydroorotate dehydrogenase (quinone), mitochondrial (Rattus norvegicus, UniProt Q63707) (Q63707 whole entry): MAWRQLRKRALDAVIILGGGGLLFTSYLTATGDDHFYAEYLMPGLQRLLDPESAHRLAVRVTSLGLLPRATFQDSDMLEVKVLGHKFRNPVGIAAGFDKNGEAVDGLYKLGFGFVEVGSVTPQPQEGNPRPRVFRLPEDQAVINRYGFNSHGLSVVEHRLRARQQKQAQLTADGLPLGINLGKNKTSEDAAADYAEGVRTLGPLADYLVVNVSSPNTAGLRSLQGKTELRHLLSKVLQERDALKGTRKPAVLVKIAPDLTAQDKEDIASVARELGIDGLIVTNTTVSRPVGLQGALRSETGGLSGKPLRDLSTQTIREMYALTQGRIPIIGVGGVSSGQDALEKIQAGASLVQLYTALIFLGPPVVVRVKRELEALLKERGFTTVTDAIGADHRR

SMILES	IC50 [1]	inhibition in vivo at 100 mg/kg (Mus musculus [2])	inhibition in vivo at 50 mg/kg (Rattus norvegicus [3])	inhibition in vivo at 30 mg/kg (Mus musculus [4])	half-life [5]	inhibition in vivo at 10 mg/kg (Rattus norvegicus [6])	half-life [7]	IC50 [8]	inhibition in vivo at 100 mg/kg (Mus musculus [9])	inhibition in vivo at 50 mg/kg (Rattus norvegicus [10])
N#C/C(C(=O)Nc1ccc(-c2ccco2)cc1)=C(/O)C1CC1	5900 nM	-13%	58%							
N#C/C(C(=O)Nc1ccc(C#Cc2ccc(Cl)cc2)cc1)=C(/O)C1CC1	5000 nM			61%	68 h	61%	84 h			
Cc1cc(Cl)ccc1NC(=O)/C(C#N)=C(\O)C1CC1	3720 nM			54%		30%		1250 nM		
COC(=O)c1ccc(NC(=O)/C(C#N)=C(\O)C2CC2)cc1	1120 nM	34%	59%							
N#CCc1ccc(NC(=O)/C(C#N)=C(\O)C2CC2)cc1	37200 nM							4570 nM	36%	3%
C=C/C(O)=C(\C#N)C(=O)Nc1ccc(C(F)(F)F)cc1		7%						23 nM		74%
N#C/C(C(=O)Nc1ccc(-c2cccs2)cc1)=C(/O)C1CC1	2510 nM					34%		631 nM		
Cc1ccc(NC(=O)/C(C#N)=C(\O)C2CC2)cc1Cl	282 nM	43%	31%					79 nM		
N#C/C(C(=O)Nc1ccc(Oc2ccccc2)cc1)=C(/O)C1CC1		9%	6%					290 nM		
N#C/C(C(=O)Nc1ccccc1C(F)(F)F)=C(/O)C1CC1	> 100000 nM							> 100000 nM	-10%	-4%
N#C/C(C(=O)Nc1ccc(Oc2ccc(Cl)cc2)cc1)=C(/O)C1CC1	832 nM			63%	21 h	31%	39 h	1510 nM		
N#C/C(C(=O)Nc1ccc(C(F)(F)F)cc1)=C(/O)C1CC1	47 nM			85%	28 h	53%	8 h	21 nM		
Cc1cc(NC(=O)/C(C#N)=C(\O)C2CC2)ccc1Br	63 nM	86%	66%		2 h		4 h	50 nM		
Cc1cc(NC(=O)/C(C#N)=C(\O)C2CC2)ccc1C(F)(F)F	55 nM			81%	8 h	59%	4 h	14 nM		
N#C/C(C(=O)Nc1ccc(Cl)nc1)=C(/O)C1CC1	1780 nM		71%	9%						
N#C/C(C(=O)Nc1ccc(-c2ccccc2)cc1)=C(/O)C1CC1		33%	70%					1480 nM		
N#C/C(C(=O)Nc1ccc(-c2ccc(F)cc2)cc1)=C(/O)C1CC1	8510 nM			53%		79%		2140 nM		
N#C/C(C(=O)Nc1ccc(Cl)cn1)=C(/O)C1CC1	200 nM	48%	64%					76 nM		
Cc1cc(NC(=O)/C(C#N)=C(\O)C2CC2)ccc1Cl	40 nM			41%	8 h	42%	2 h	33 nM		
N#C/C(C(=O)Nc1ccc(C(=O)c2ccc(Cl)cc2)cc1)=C(/O)C1CC1	562 nM			4%		-19%		590 nM		
N#C/C(C(=O)Nc1ccc(Br)cn1)=C(/O)C1CC1				4%	7 h	66%	13 h	37 nM		
N#C/C(C(=O)Nc1ccc(C(F)(F)F)cc1)=C(/O)C1CCOC1 (centres undefined)	11700 nM	29%	14%					17800 nM		
CC(=O)c1ccc(NC(=O)/C(C#N)=C(\O)C2CC2)cc1	3800 nM	32%			4 h	59%	6 h	68 nM		

SMILES	IC50 [1]	inhibition in vivo at 100 mg/kg (Mus musculus [2])	inhibition in vivo at 50 mg/kg (Rattus norvegicus [3])	inhibition in vivo at 30 mg/kg (Mus musculus [4])	half-life [5]	inhibition in vivo at 10 mg/kg (Rattus norvegicus [6])	half-life [7]	IC50 [8]	inhibition in vivo at 100 mg/kg (Mus musculus [9])	inhibition in vivo at 50 mg/kg (Rattus norvegicus [10])
N#C/C(C(=O)Nc1ccc(C(F)(F)F)cc1)=C(/O)C1CCCO1 (centres undefined)	7940 nM	29%	11%					44700 nM		
N#C/C(C(=O)Nc1ccc(C(F)(F)F)cc1)=C(/O)C1CCCC1	28200 nM	58%	19%					31600 nM		
N#C/C(C(=O)Nc1ccc(-c2nc(C(F)(F)F)cs2)cc1)=C(/O)C1CC1	50000 nM					30%		3000 nM		
CS(=O)(=O)c1ccc(NC(=O)/C(C#N)=C(\O)C2CC2)cc1	15100 nM								36%	50%
N#C/C(C(=O)Nc1ccc(C(F)(F)F)cc1)=C(/O)C1CCCN1 (centres undefined)	> 100000 nM	-4%	-16%					> 100000 nM		
CN1CCCC1/C(O)=C(\C#N)C(=O)Nc1ccc(C(F)(F)F)cc1 (centres undefined)	> 100000 nM	10%	23%					> 100000 nM		
N#C/C(C(=O)Nc1ccc(C=Cc2ccc(Cl)cc2)cc1)=C(/O)C1CC1	22 nM	19%	52%							
COc1ccc(NC(=O)/C(C#N)=C(\O)C2CC2)cc1	3720 nM	9%	57%					186 nM		
N#C/C(C(=O)Nc1ccc(C(F)(F)F)cc1)=C(/O)C1CCC1	209 nM	4%	1%					282 nM		
CN(C(=O)c1ccc(NC(=O)/C(C#N)=C(\O)C2CC2)cc1)c1ccc(Cl)cc1	2240 nM	-8%	22%					19100 nM		
N#C/C(C(=O)Nc1ccc(Oc2ccc(C(F)(F)F)cc2)cc1)=C(/O)C1CC1	1510 nM			-17%		39%		3550 nM		
N#C/C(C(=O)Nc1ccc(-c2ncco2)cc1)=C(/O)C1CC1	20000 nM	17%	42%					4270 nM		
N#C/C(C(=O)Nc1ccc(C(N)=O)cc1)=C(/O)C1CC1	> 100000 nM	-18%	20%					14100 nM		
N#C/C(C(=O)Nc1ccncc1)=C(/O)C1CC1	8910 nM	22%	17%					11700 nM		
N#C/C(C(=O)Nc1ccc(C(=O)O)cc1)=C(/O)C1CC1	3720 nM	-6%	39%					1480 nM		
CCc1cc(NC(=O)/C(C#N)=C(\O)C2CC2)ccc1C(F)(F)F	71 nM			61%	6 h	74%	6 h	40 nM		
C[S+]([O-])c1ccc(NC(=O)/C(C#N)=C(\O)C2CC2)cc1 (centres undefined)	22400 nM							832 nM	1%	71%
Cc1cc(NC(=O)/C(C#N)=C(\O)C2CC2)ccc1C#N	36 nM			66%	7 h	50%	6 h	28 nM		
N#C/C(C(=O)Nc1ccc(O)cc1)=C(/O)C1CC1	> 100000 nM	-11%	37%					7940 nM		
N#C/C(C(=O)Nc1ccc(/C=C/c2ccc(Cl)cc2)cc1)=C(/O)C1CC1	12600 nM	69%	46%		43 h		> 30 h			
N#C/C(C(=O)Nc1ccc(N)cc1)=C(/O)C1CC1	31600 nM	32%	1%					21900 nM		
Cc1oncc1C(=O)Nc1ccc(C(F)(F)F)cc1 [LEFLUNOMIDE]	30 nM			84%		78%		9 nM		
